Results taken from ChEMBL document CHEMBL1143122, “Novel analogs of D-e-MAPP and B13. Part 1: synthesis and evaluation as potential anticancer agents” (Bioorg Med Chem, 2008).

Experiments:
Assay type in all cases: functional
SN12C = assay: Antiproliferative activity against human SN12C cells after 48 hrs
Method in brief: (§1)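 NCI 60-cell screen. Cells were grown in RPMI 1640 with 5% FBS and 2 mM L-glutamine, then plated at 5,000–40,000 cells/well according to doubling time and preincubated for 24 h at 37 °C in 5% CO2. Compounds were dissolved in DMSO at 400× the top final concentration and tested at five 10-fold dilutions from 10−4 to 10−8 M for 48 h. Growth was read spectrophotometrically; GI50 is 50% net protein reduction.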

NCI-H226 = assay: Antiproliferative activity against human NCI-H226 cells after 48 hrs; conditions: NCI-H226, 48 h; method in brief: as §1
HCC 2998 = assay: Antiproliferative activity against human HCC2998 cells after 48 hrs; conditions: HCC 2998, 48 h; method in brief: as §1
SF-295 = assay: Antiproliferative activity against human SF295 cells after 48 hrs; conditions: SF-295, 48 h; method in brief: as §1
Hs-578T = assay: Antiproliferative activity against human HS578T cells after 48 hrs; method in brief: as §1
[1] = Antiproliferative activity against human NCI-ADR-RES cells after 48 hrs; method in brief: as §1
T47D = assay: Antiproliferative activity against human T47D cells after 48 hrs
Method in brief: (§2)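 NCI 60-cell-line screen. Lines grown in RPMI 1640 with 5% fetal bovine serum and 2 mM L-glutamine, plated at 5,000–40,000 cells/well according to doubling time, left 24 h at 37 °C in 5% CO2. Drug stocks in DMSO at 400-fold the top final concentration. Five 10-fold dilutions, 10−4 to 10−8 M, incubated 48 h. Growth read spectrophotometrically as net protein; GI50 taken as 50% reduction.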

IGROV-1 = assay: Antiproliferative activity against human IGROV1 cells after 48 hrs; conditions: IGROV-1, 48 h; method in brief: as §1
PC-3 = assay: Antiproliferative activity against human PC3 cells after 48 hrs; conditions: PC-3, 48 h; method in brief: as §1
NCI-H322M = assay: Antiproliferative activity against human NCI-H322M cells after 48 hrs; method in brief: as §1
BT-549 = assay: Antiproliferative activity against human BT549 cells after 48 hrs; conditions: BT-549, 48 h; method in brief: as §1
SK-MEL-5 = assay: Antiproliferative activity against human SKMEL5 cells after 48 hrs; conditions: SK-MEL-5, 48 h; method in brief: as §1
HOP-62 = assay: Antiproliferative activity against human HOP62 cells after 48 hrs; conditions: HOP-62, 48 h; method in brief: as §1
UO-31 = assay: Antiproliferative activity against human UO31 cells after 48 hrs; conditions: UO-31, 48 h; method in brief: as §2
CAKI-1 = assay: Antiproliferative activity against human CAKI1 cells after 48 hrs; conditions: CAKI-1, 48 h; method in brief: as §1
TK-10 = assay: Antiproliferative activity against human TK10 cells after 48 hrs; conditions: TK-10, 48 h; method in brief: as §2
NCI-H460 = assay: Antiproliferative activity against human NCI-H460 cells after 48 hrs; conditions: NCI-H460, 48 h; method in brief: as §1
SF-268 = assay: Antiproliferative activity against human SF268 cells after 48 hrs; conditions: SF-268, 48 h; method in brief: as §1
SNB-75 = assay: Antiproliferative activity against human SNB75 cells after 48 hrs; conditions: SNB-75, 48 h; method in brief: as §1
U-251 = assay: Antiproliferative activity against human U251 cells after 48 hrs; conditions: U-251, 48 h; method in brief: as §2
786-0 = assay: Antiproliferative activity against human 786-0 cells after 48 hrs; conditions: 786-0, 48 h; method in brief: as §1
SW-620 = assay: Antiproliferative activity against human SW620 cells after 48 hrs; conditions: SW-620, 48 h; method in brief: as §2
[2] = Antiproliferative activity against human […] cells after 48 hrs; method in brief: as §1
HT-29 = assay: Antiproliferative activity against human HT29 cells after 48 hrs; conditions: HT-29, 48 h; method in brief: as §1
NCI-H23 = assay: Antiproliferative activity against human NCI-H23 cells after 48 hrs; conditions: NCI-H23, 48 h; method in brief: as §1
DU-145 = assay: Antiproliferative activity against human DU145 cells after 48 hrs; conditions: DU-145, 48 h; method in brief: as §1
COLO 205 = assay: Antiproliferative activity against human COLO205 cells after 48 hrs; conditions: COLO 205, 48 h; method in brief: as §1
CCRF-CEM = assay: Antiproliferative activity against human CCRF-CEM cells after 48 hrs; method in brief: as §1
SK-OV-3 = assay: Antiproliferative activity against human SKOV3 cells after 48 hrs; conditions: SK-OV-3, 48 h; method in brief: as §1
[3] = read-out: Log LC50 (the source's name) (converted)

SMILES: CCCCCCCCCCCCCCN[C@@H](CO)Cc1ccccc1
- GI50 (SN12C): 1.86 µM
- LC50 (50% net cell kill) (SN12C): 7.41 µM
- TGI (SN12C; read-out: Log TGI (converted)): 3.72 µM
- GI50 (NCI-H226): 1.91 µM
- TGI (NCI-H226; read-out: Log TGI (converted)): 3.8 µM
- GI50 (HCC 2998): 2.24 µM
- CC50 (HCC 2998; [3]): 6.17 µM
- TGI (HCC 2998; read-out: Log TGI (converted)): 3.72 µM
- GI50 (SF-295): 1.78 µM
- LC50 (SF-295): 6.17 µM
- TGI (SF-295; read-out: Log TGI (converted)): 3.31 µM
- GI50 (Hs-578T): 2.4 µM
- LC50 (Hs-578T): 11 µM
- TGI (Hs-578T; read-out: Log TGI (converted)): 5.01 µM
- GI50 [1]: 1.86 µM
- LC50 [1]: 6.31 µM
- TGI ([1]; read-out: Log TGI (converted)): 3.47 µM
- GI50 (T47D): 1.66 µM
- CC50 (T47D; [3]): 6.92 µM
- TGI (T47D; read-out: Log TGI (converted)): 3.31 µM
- GI50 (IGROV-1): 1.91 µM
- TGI (IGROV-1; read-out: Log TGI (converted)): 3.72 µM
- GI50 (PC-3): 1.62 µM
- LC50 (PC-3): 5.62 µM
- TGI (PC-3; read-out: Log TGI (converted)): 2.82 µM
- GI50 (NCI-H322M): 2 µM
- CC50 (NCI-H322M; [3]): 7.41 µM
- TGI (NCI-H322M; read-out: Log TGI (converted)): 3.89 µM
- LC50 (BT-549): 4.57 µM
- TGI (BT-549; read-out: Log TGI (converted)): 1.78 µM
- GI50 (SK-MEL-5): 1.78 µM
- CC50 (SK-MEL-5; [3]): 6.03 µM
- TGI (SK-MEL-5; read-out: Log TGI (converted)): 3.24 µM
- GI50 (HOP-62): 1.23 µM
- CC50 (HOP-62; [3]): 5.37 µM
- TGI (HOP-62; read-out: Log TGI (converted)): 2.57 µM
- GI50 (UO-31): 4.37 µM
- LC50 (UO-31): > 100 µM
- TGI (UO-31; read-out: Log TGI (converted)): 21.4 µM
- GI50 (CAKI-1): 1.66 µM
- CC50 (CAKI-1; [3]): 5.62 µM
- TGI (CAKI-1; read-out: Log TGI (converted)): 3.09 µM
- GI50 (TK-10): 2.04 µM
- CC50 (TK-10; [3]): 6.76 µM
- TGI (TK-10; read-out: Log TGI (converted)): 3.72 µM
- GI50 (NCI-H460): 1.82 µM
- CC50 (NCI-H460; [3]): 6.17 µM
- TGI (NCI-H460; read-out: Log TGI (converted)): 3.39 µM
- GI50 (SF-268): 1.78 µM
- LC50 (SF-268): 7.08 µM
- TGI (SF-268; read-out: Log TGI (converted)): 3.55 µM
- GI50 (SNB-75): 2.19 µM
- CC50 (SNB-75; [3]): 14.1 µM
- TGI (SNB-75; read-out: Log TGI (converted)): 4.79 µM
- GI50 (U-251): 1.74 µM
- TGI (U-251; read-out: Log TGI (converted)): 3.24 µM
- GI50 (786-0): 1.82 µM
- CC50 (786-0; [3]): 5.89 µM
- TGI (786-0; read-out: Log TGI (converted)): 3.24 µM
- GI50 (SW-620): 2 µM
- LC50 (concentration killing 50% of cells) (SW-620): 8.13 µM
- TGI (SW-620; read-out: Log TGI (converted)): 4.07 µM
- GI50 [2]: 4.68 µM
- LC50 [2]: 45.7 µM
- TGI ([2]; read-out: Log TGI (converted)): 17 µM
- GI50 (HT-29): 2.04 µM
- LC50 (HT-29): 7.76 µM
- TGI (HT-29; read-out: Log TGI (converted)): 3.98 µM
- GI50 (NCI-H23): 2.09 µM
- CC50 (NCI-H23; [3]): 9.77 µM
- TGI (NCI-H23; read-out: Log TGI (converted)): 4.47 µM
- GI50 (DU-145): 1.45 µM
- CC50 (DU-145; [3]): 6.03 µM
- TGI (DU-145; read-out: Log TGI (converted)): 3.09 µM
- GI50 (COLO 205): 1.66 µM
- CC50 (COLO 205; [3]): 6.03 µM
- TGI (COLO 205; read-out: Log TGI (converted)): 3.16 µM
- GI50 (CCRF-CEM): 1.74 µM
- CC50 (CCRF-CEM; [3]): 7.76 µM
- TGI (CCRF-CEM; read-out: Log TGI (converted)): 3.72 µM
- GI50 (SK-OV-3): 2.19 µM
- CC50 (SK-OV-3; [3]): 9.33 µM
- TGI (SK-OV-3; read-out: Log TGI (converted)): 4.57 µM
